One assay has as its target Transporter (Rattus norvegicus, UniProt Q63380). Nature of the assay: Displacement of [3H]nisoxetine from NET in Sprague-Dawley rat brain cortex membranes after 1 hr. The class given is cell membranes, Membrane. The essentials: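 Rat frontal cortex membranes in 50 mM Tris, 120 mM NaCl, 5 mM KCl, pH 7.4, washed at 50,000 × g, 8 mg wet tissue/tube. 0.5 nM [3H]nisoxetine, 1 h on ice; GF/B filters presoaked in 0.05% PEI. Nonspecific: 1 µM desipramine. Compounds first screened at 1 µM for displacement.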

Assay [1] concerns the target Sodium-dependent serotonin transporter (Rattus norvegicus, UniProt P31652). Nature of the assay: Displacement of [3H]citalopram from SERT in Sprague-Dawley rat brain homogenates after 60 mins by liquid scintillation counting. The class given is tissue-based. The gist of the method:
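Midbrain from male Sprague-Dawley rats (200–225 g), frozen, homogenised in 50 mM Tris with 120 mM NaCl, 5 mM KCl (pH 7.4, 25 °C), washed at 20,000 × g. Nonspecific: 1 µM citalopram. GF/B filters in polyethylenimine, liquid scintillation counting.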

For assay [2], the species on record is Rattus norvegicus. In words: Selectivity ratio of Ki for SERT in Sprague-Dawley rat brain homogenates to Ki for DAT in Sprague-Dawley rat brain homogenates. The class given is tissue-based.
For assay [3], the target named is Sodium-dependent dopamine transporter (Rattus norvegicus, UniProt P23977). Nature of the assay: Displacement of [3H]WIN35428 from DAT in Sprague-Dawley rat brain homogenates after 1 hr by scintillation counting. The class given is tissue-based. The essentials:
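Male Sprague-Dawley rats (200–250 g); caudate-putamen homogenised in ice-cold modified Krebs-HEPES buffer pH 7.4, washed by repeated 20,000 × g spins; fresh membranes ~0.3% w/v (150–300 µg protein). Nonspecific: 100 µM cocaine.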

Assay [4] is filed under the species Rattus norvegicus. In words: Selectivity ratio of Ki for NET in Sprague-Dawley rat brain cortex membranes to Ki for DAT in Sprague-Dawley rat brain homogenates. The class given is cell membranes. The following applies: Membrane.
The nature of assay [5]: Selectivity ratio of DAT over SERT.

Chain of Transporter (Q63380 whole entry): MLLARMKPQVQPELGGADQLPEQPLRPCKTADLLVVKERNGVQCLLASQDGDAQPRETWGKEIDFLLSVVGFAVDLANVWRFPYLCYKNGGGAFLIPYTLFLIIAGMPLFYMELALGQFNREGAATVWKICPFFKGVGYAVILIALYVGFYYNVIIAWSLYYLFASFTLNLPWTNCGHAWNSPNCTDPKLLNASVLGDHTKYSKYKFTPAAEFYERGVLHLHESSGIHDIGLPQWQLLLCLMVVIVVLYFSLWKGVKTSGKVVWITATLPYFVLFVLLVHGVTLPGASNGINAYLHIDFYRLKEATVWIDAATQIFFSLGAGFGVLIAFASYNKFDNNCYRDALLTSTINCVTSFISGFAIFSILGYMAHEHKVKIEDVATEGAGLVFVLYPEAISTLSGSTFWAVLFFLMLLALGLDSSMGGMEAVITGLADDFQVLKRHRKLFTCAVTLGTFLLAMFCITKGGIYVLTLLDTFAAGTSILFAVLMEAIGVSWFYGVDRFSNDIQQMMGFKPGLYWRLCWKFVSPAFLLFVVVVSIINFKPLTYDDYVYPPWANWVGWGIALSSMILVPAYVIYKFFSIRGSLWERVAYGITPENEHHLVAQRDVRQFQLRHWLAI
Chain of Sodium-dependent serotonin transporter (P31652 whole entry): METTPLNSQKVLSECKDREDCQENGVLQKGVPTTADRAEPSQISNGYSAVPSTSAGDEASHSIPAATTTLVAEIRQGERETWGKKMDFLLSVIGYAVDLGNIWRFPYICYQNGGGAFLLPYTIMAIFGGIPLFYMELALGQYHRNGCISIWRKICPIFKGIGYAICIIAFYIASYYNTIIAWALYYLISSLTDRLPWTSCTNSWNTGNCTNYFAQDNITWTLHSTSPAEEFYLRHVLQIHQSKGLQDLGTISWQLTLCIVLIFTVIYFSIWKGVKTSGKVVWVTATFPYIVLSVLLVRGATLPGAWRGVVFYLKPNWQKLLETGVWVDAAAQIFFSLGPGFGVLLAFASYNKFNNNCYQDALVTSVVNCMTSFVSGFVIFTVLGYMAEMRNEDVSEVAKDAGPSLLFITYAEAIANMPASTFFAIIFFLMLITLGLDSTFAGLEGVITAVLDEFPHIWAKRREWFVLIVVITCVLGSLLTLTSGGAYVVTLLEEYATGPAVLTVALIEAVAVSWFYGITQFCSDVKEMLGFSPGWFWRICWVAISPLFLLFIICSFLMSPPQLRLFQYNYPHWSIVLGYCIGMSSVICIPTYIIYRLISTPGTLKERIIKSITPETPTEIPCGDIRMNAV
Chain of Sodium-dependent dopamine transporter (P23977 whole entry): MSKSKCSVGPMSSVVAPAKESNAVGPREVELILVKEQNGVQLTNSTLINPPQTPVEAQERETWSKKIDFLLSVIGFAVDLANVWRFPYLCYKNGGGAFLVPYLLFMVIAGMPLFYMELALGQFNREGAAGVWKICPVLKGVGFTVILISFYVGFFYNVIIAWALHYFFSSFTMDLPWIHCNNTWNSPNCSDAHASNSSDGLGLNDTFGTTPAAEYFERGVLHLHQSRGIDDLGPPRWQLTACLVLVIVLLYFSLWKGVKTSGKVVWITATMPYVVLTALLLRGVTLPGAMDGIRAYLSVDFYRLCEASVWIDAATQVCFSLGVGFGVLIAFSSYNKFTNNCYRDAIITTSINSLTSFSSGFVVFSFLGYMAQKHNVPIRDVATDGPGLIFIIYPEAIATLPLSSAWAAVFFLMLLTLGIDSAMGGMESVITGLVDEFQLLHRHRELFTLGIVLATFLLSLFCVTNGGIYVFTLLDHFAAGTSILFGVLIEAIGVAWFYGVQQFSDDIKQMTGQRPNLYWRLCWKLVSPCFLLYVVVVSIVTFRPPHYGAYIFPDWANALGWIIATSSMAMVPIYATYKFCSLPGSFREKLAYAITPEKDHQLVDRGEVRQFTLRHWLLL

As for `Fc1ccc(CN2[C@@H]3CC[C@H]2C/C(=C/COC(c2ccccc2)c2ccccc2)C3)cc1`, the Ki on Transporter amounted to 3340 nM; in assay [1], 4090 nM; in assay [3] it was 7 nM. Besides, the Ratio Ki in the assay filed under Rattus norvegicus [2] worked out at 585; in the assay filed under Rattus norvegicus [4], 477.
In turn, `C#CCN1[C@@H]2CC[C@H]1C/C(=C/COC(c1ccccc1)c1ccccc1)C2` yielded a Ki in assay [3] of 536 nM.
As for `Fc1ccc(CN2[C@@H]3CC[C@H]2C/C(=C/COC(c2ccc(F)cc2)c2ccc(F)cc2)C3)cc1`, the Ki on Transporter came to 3150 nM; in assay [1], 1140 nM; in assay [3], 4.9 nM. In addition, the values for the Ratio Ki in the assay filed under Rattus norvegicus [2] and in the assay listed under Rattus norvegicus [4] were 234 and 643, respectively.
For `Fc1ccc(C(OC/C=C2\C[C@H]3CC[C@@H](C2)N3CC2CC2)c2ccc(F)cc2)cc1`, in that order: 2500 nM, 4240 nM, 4 nM, 1060 and 625.
Take `C(/COC(c1ccccc1)c1ccccc1)=C1/C[C@H]2CC[C@@H](C1)N2CC1CC1`: in assay [3], the Ki came to 169 nM.
`Cc1ccc(CN2[C@@H]3CC[C@H]2C/C(=C/COC(c2ccccc2)c2ccccc2)C3)cc1`: the Ki stood at 1770 nM at Transporter, 746 nM in assay [1] and 13 nM in assay [3]. For the same molecule, the figures for the Ratio Ki in the assay listed under Rattus norvegicus [2] and in the assay listed under Rattus norvegicus [4] were 57 and 136, respectively.
The corresponding values for `CCCN1[C@@H]2CC[C@H]1C/C(=C/COC(c1ccc(F)cc1)c1ccc(F)cc1)C2` are 2850 nM, 5460 nM, 41 nM, 133 and 69.
`Fc1ccc(C(OC/C=C2\C[C@H]3CC[C@@H](C2)N3Cc2ccccc2)c2ccc(F)cc2)cc1` displayed a Ki in assay [1] of 2220 nM.
In assay [3], `CCN1[C@@H]2CC[C@H]1C/C(=C/COC(c1ccccc1)c1ccccc1)C2` gave an inhibitory constant (Ki) of 286 nM.
`Cc1ccc(CN2[C@@H]3CC[C@H]2C/C(=C/COC(c2ccc(F)cc2)c2ccc(F)cc2)C3)cc1`: the Ki was found to be 2750 nM at Transporter, 405 nM in assay [1] and 6.1 nM in assay [3]. In addition, the Ratio Ki was determined as 68 in the assay filed under Rattus norvegicus [2] and 450 in the assay filed under Rattus norvegicus [4].
`C=CCN1[C@@H]2CC[C@H]1C/C(=C/COC(c1ccc(F)cc1)c1ccc(F)cc1)C2`: the Ki amounted to 3120 nM on Transporter, 3460 nM in assay [1] and 21 nM in assay [3]. Moreover, the Ratio Ki was found to be 167 in the assay listed under Rattus norvegicus [2] and 149 in the assay filed under Rattus norvegicus [4].
`CN1[C@@H]2CC[C@H]1C/C(=C/COC(c1ccc(F)cc1)c1ccc(F)cc1)C2` came in with a Ki in assay [3] of 19 nM. In addition, in assay [5], the Ratio was determined as 300.
For the molecule `C(/COC(c1ccccc1)c1ccccc1)=C1/C[C@H]2CC[C@@H](C1)N2Cc1ccccc1`, the inhibition constant (Ki) at Transporter came out at 1390 nM; in assay [1], 5420 nM; in assay [3] it was 48 nM. Besides, the Ratio Ki in the assay filed under Rattus norvegicus [2] is 113; in the assay listed under Rattus norvegicus [4], 29. Also, the Ratio in assay [5] stood at 300.
Take `Clc1ccc(CN2[C@@H]3CC[C@H]2C/C(=C/COC(c2ccccc2)c2ccccc2)C3)cc1`: the Ki on Transporter came to 2710 nM; in assay [1] it was 544 nM; in assay [3] it was 7.6 nM. Moreover, the Ratio Ki in the assay listed under Rattus norvegicus [2] was determined as 72; in the assay filed under Rattus norvegicus [4], 554.
In assay [3], `CCCN1[C@@H]2CC[C@H]1C/C(=C/COC(c1ccccc1)c1ccccc1)C2` showed a Ki of 245 nM.
For the molecule `Fc1ccc(C(OC/C=C2\C[C@H]3CC[C@@H](C2)N3CCCc2ccccc2)c2ccc(F)cc2)cc1`, the Ratio in assay [5] stood at 300.
For the molecule `C(/COC(c1ccccc1)c1ccccc1)=C1/C[C@H]2CC[C@@H](C1)N2CCCc1ccccc1`, the Ratio in assay [5] is 300.
For the molecule `Fc1ccc(C(OC/C=C2\C[C@H]3CC[C@@H](C2)N3Cc2ccc(Cl)cc2)c2ccc(F)cc2)cc1`, the figures for the Ki (at Transporter; in assay [1]; in assay [3]) were 5300 nM, 656 nM and 3.9 nM, respectively. The Ratio Ki stood at 168 in the assay listed under Rattus norvegicus [2] and 1360 in the assay filed under Rattus norvegicus [4].
In assay [3], `C=CCN1[C@@H]2CC[C@H]1C/C(=C/COC(c1ccccc1)c1ccccc1)C2` came in with a Ki of 143 nM.
Turning to `CN1[C@@H]2CC[C@H]1C/C(=C/COC(c1ccccc1)c1ccccc1)C2`, in assay [3], the affinity, expressed as Ki, was 130 nM. For the same molecule, the Ratio in assay [5] is 300.
With `CCN1[C@@H]2CC[C@H]1C/C(=C/COC(c1ccc(F)cc1)c1ccc(F)cc1)C2`, the results for the Ki (on Transporter; in assay [1]; in assay [3]) were 3580 nM, 5960 nM and 40 nM, respectively. Besides, the Ratio Ki in the assay filed under Rattus norvegicus [2] turned out to be 149; in the assay listed under Rattus norvegicus [4], 89.

Values taken from ChEMBL document CHEMBL1926677, “Further structure-activity relationship studies on 8-substituted-3-[2-(diarylmethoxyethylidenyl)]-8-azabicyclo[3.2.1]octane derivatives at monoamine transporters” (Bioorg Med Chem, 2011).
